From ChEMBL document CHEMBL5247577, “Improved Selective Class I HDAC and Novel Selective HDAC3 Inhibitors: Beyond Hydroxamic Acids and Benzamides” (ACS Med Chem Lett, 2019)
pIC50: −log10 of the molar value.

Experiments:
[1] = biological target: Voltage-gated inwardly rectifying potassium channel KCNH2 (Homo sapiens, UniProt Q12809); test: Inhibition of hERG potassium channel incubated for 4 hrs by fluorescence polarization assay; format: toxicity
Histone deacetylase 3 = Histone deacetylase 3 (Homo sapiens, UniProt O15379); test: Inhibition of human HDAC3 expressed in baculovirus infected insect cells using FLUOR DE LYS-SIRT1 as fluorogenic substrate preincubated for 10 mins followed by substrate addition and measured after 1 hr by spectrophotometer based analysis
Sequence of Histone deacetylase 3 (O15379 whole entry): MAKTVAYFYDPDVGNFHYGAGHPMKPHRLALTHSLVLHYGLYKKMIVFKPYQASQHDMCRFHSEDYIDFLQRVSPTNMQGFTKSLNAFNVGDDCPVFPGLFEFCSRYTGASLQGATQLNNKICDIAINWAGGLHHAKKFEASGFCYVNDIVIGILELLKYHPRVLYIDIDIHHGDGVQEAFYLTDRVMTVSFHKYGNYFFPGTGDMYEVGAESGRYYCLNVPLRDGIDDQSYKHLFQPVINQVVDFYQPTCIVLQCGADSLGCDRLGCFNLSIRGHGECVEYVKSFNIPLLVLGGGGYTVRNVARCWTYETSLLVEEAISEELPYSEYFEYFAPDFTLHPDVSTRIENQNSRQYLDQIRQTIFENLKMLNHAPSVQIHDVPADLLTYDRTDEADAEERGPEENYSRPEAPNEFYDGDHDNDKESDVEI

Histone deacetylase 1 = Histone deacetylase 1 (Homo sapiens, UniProt Q13547); test: Inhibition of human recombinant his tagged HDAC1 expressed in baculovirus expression system using FLUOR DE LYS-SIRT1 as fluorogenic substrate preincubated for 10 mins followed by substrate addition and measured after 1 hr by spectrophotometer based analysis
Sequence of Histone deacetylase 1 (Q13547 whole entry): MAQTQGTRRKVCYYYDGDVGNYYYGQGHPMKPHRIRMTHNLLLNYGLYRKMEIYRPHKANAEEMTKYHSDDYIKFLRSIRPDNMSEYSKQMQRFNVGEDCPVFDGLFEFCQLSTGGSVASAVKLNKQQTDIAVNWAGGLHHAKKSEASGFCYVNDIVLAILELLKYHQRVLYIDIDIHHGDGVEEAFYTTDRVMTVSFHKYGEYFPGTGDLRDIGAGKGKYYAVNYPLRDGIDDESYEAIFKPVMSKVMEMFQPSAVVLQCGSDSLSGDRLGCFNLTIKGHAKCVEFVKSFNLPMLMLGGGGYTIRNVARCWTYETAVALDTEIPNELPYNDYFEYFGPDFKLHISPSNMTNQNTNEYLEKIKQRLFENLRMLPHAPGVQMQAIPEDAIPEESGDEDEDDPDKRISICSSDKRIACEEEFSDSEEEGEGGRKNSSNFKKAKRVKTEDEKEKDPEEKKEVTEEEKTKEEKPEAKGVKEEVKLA

Histone deacetylase 2 = Histone deacetylase 2 (Homo sapiens, UniProt Q92769); test: Inhibition of human HDAC2
Sequence of Histone deacetylase 2 (Q92769 whole entry): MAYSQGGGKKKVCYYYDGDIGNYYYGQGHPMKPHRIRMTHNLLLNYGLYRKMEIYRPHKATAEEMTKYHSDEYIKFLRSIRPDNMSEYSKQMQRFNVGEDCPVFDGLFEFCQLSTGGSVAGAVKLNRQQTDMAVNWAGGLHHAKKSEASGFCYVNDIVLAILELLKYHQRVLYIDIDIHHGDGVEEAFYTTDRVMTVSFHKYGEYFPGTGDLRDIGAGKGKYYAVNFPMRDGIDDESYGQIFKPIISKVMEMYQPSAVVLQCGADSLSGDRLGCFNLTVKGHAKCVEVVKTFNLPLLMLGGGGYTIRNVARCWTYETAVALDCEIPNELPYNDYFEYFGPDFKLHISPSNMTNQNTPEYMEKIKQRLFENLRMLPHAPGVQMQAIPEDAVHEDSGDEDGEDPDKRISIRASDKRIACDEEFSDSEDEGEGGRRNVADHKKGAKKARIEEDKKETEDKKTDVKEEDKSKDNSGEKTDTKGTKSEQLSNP

Histone deacetylase = test: Inhibition of HDAC in human HeLa cells using FLUOR DE LYS-SIRT1 as fluorogenic substrate incubated for 4 hrs by spectrophotometer based analysis; format: cell-based
[2] = AUC in NMRI mouse plasma at 5 to 20 mg/kg, po by LC/MS/MS analysis; format: ADME, organism-based; parameters: route po; conditions: NMRI, plasma, dose 5-20 mg/kg, read-out: AUC
Method in brief: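 Compound given orally as its tartrate salt at 20 mg/kg in mouse, 10 mg/kg in rat and 5 mg/kg in minipig.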

[3] = Metabolic stability in mouse plasma assessed as half life; format: ADME, cell-free
[4] = Metabolic stability in mouse hepatocyte assessed as half life; format: ADME, cell-based; conditions: hepatocytes
[5] = Metabolic stability in human hepatocyte assessed as half life; format: ADME, cell-based; conditions: hepatocytes
[6] = Metabolic stability in human plasma assessed as half life; format: ADME, cell-free

Sequence of Voltage-gated inwardly rectifying potassium channel KCNH2 (Q12809 whole entry): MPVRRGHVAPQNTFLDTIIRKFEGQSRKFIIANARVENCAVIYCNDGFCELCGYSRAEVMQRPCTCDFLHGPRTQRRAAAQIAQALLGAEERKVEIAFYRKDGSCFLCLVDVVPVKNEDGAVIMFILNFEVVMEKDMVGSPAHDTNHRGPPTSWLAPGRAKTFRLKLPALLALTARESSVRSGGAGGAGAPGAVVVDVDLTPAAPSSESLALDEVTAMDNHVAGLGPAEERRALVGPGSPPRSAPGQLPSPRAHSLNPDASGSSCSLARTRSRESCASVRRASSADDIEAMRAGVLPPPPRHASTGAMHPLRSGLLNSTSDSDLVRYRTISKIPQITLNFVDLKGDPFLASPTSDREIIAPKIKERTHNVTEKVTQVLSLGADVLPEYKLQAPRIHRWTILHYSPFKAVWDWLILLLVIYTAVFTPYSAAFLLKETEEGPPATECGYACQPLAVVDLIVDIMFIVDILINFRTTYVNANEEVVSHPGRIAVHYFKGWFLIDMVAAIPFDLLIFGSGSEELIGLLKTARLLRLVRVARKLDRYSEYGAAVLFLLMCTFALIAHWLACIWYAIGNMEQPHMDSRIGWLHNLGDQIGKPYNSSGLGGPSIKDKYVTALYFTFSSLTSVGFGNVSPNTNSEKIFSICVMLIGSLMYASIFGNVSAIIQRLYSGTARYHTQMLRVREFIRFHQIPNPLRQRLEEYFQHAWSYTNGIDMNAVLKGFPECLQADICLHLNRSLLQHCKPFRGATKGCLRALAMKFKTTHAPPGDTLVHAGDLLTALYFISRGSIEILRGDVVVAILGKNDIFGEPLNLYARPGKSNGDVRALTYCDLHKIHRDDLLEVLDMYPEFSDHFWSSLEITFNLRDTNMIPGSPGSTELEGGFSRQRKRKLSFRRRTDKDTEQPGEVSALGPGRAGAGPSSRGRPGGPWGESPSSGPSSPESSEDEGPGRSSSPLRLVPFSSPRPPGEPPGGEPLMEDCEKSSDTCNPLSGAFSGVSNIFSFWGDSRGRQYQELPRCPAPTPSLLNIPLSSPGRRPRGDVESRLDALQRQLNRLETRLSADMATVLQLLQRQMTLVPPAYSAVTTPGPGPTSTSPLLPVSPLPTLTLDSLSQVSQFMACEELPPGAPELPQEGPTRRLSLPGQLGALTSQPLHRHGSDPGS

| Compound | pIC50 [1] | pIC50 (Histone deacetylase 1) | EC50 (Histone deacetylase) | further results |
| --- | --- | --- | --- | --- |
| CCC(=O)CCCCC[C@H](NC(=O)C12CCN(CC1)CC2)c1ncc(-c2cc3ccccc3nc2OC)o1 | 6.72 | 8.80 | 43 nM | pIC50 (Histone deacetylase 3): > 8.46; pIC50 (Histone deacetylase 2): > 8.46 |
| CCC(=O)CCCCC[C@H](NC(=O)C1CN(C)C1)c1ncc(-c2cc3ccccc3[nH]c2=O)o1 | < 4.52 | 8.68 | 94 nM |  |
| CNC(=O)CCCCC[C@H](NC(=O)CCc1c[nH]c2ccccc12)c1ncc(-c2ccc(-n3cccn3)cc2)[nH]1 |  | 6.07 |  |  |
| CCC(=O)CCCCC[C@H](NC(=O)Cn1ccnn1)c1ncc(-c2cc3ccccc3nc2OC)o1 | < 4.52 | 8.52 | 138 nM |  |
| CCC(=O)CCCCC[C@H](NC(=O)C1CN(C)C1)c1ncc(-c2ccc3ccccc3c2)o1 |  | 7.91 | 873 nM |  |
| CCC(=O)CCCCC[C@H](NC(=O)C1(F)CN(C)C1)c1ncc(-c2cc3ccccc3nc2OC)o1 | 4.87 | 7.77 | 430 nM |  |
| CCC(=O)CCCCC[C@H](NC(=O)C(C)(C)N(C)C)c1ncc(-c2cc3ccccc3nc2OC)o1 |  | 8.46 | 15 nM | pIC50 (Histone deacetylase 3): > 8.46; pIC50 (Histone deacetylase 2): > 8.46 |
| CNC(=O)CCCCC[C@H](NC(=O)CCc1c[nH]c2ccccc12)c1ncc(-c2ccc(CN(C)C)cc2)[nH]1 |  | 5.86 |  |  |
| CNC(=O)CCCCC[C@H](NC(=O)c1cncs1)c1ncc(-c2ccc(CN(C)C)cc2)[nH]1 |  | 5.22 |  |  |
| CCC(=O)CCCCC[C@H](NC(=O)Cc1c(C)[nH]c2ccc(OC)cc12)c1ncc(-c2ccc3ccccc3c2)[nH]1 |  | 8.49 | 44 nM |  |
| CCC(=O)CCCCC[C@H](NC(=O)C(=O)N1CCOCC1)c1ncc(-c2cc3ccccc3nc2OC)o1 | < 4.52 | 7.52 | 610 nM |  |
| CCC(=O)CCCCC[C@H](NC(=O)C1CNC(=O)C1)c1ncc(-c2cc3ccccc3nc2OC)o1 (some centres not stated) | < 4.52 | 8.49 | 208 nM |  |
| CCC(=O)CCCCC[C@H](NC(=O)C1CN(C)C1)c1ncc(-c2cc3ccccc3nc2OC)[nH]1 | 5.52 |  |  | AUC [2]: 0.9 µM·h |
| CCC(=O)CCCCC[C@H](NC(=O)C1CN(C)C1)c1ncc(-c2ccc3ccccc3c2)[nH]1 |  | 8.82 | 125 nM |  |
| CNC(=O)CCCCC[C@H](NC(=O)c1cncs1)c1ncc(-c2ccc3ccccc3c2)[nH]1 |  | 6.49 |  |  |
| CNC(=O)CCCCC[C@H](NC(=O)Cn1ccc2cc(C#N)ccc21)c1ncc(-c2ccc(CN(C)C)cc2)[nH]1 |  |  |  | half-life [3]: > 4 h; half-life [4]: > 4 h; half-life [5]: > 4 h; half-life [6]: > 4 h |
| CCC(=O)CCCCC[C@H](NC(=O)Cc1c(C)[nH]c2ccc(OC)cc12)c1ncc(-c2ccc3ccccc3c2)o1 |  | 7.71 | 412 nM |  |
